Results on twelve compounds are retold here after ChEMBL document CHEMBL3351715, “Methylenedioxy flavonoids: assessment of cytotoxic and anti-cancer potential in human leukemia cells” (Eur J Med Chem, 2014).

Calls of active or inactive are those of the source. The calls are words filed in the database; no cut-off is given here.

Series [1] in a line: Cytotoxicity against human U937 cells assessed as cell viability at 10 uM after 72 hrs by trypan blue staining assay. The conditions noted are these: U-937, 72 h.
Series [2] deals with Jurkat. In words: Cytotoxicity against human Jurkat cells assessed as cell viability at 10 uM after 72 hrs by trypan blue staining assay.
The test system of a further series is U-937. In words: Cytotoxicity against human U937 cells assessed as inhibition of cell viability at 20 uM after 72 hrs by trypan blue staining assay. In kind it is functional, cell-based.
Series [3] has as its system K562. In words: Cytotoxicity against human K562 cells assessed as reduction in cell viability after 72 hrs by CellTiter-Glo luminescent cell viability assay. The conditions noted are these: K562, 72 h. The class given is functional, cell-based. The method in brief: (§1)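 Leukemia cells in RPMI/10% FCS at 37 °C, 5% CO2 treated for 24, 48 or 72 h. Equal volume of CellTiter-Glo reagent added, 10 min in the dark at RT, ATP luminescence converted to viable cell number. Normalized to untreated control (%), etoposide as positive control; mean ± SD of three determinations; IC50 from concentration-response.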

The test system of the next series is PBMC. In words: Cytotoxicity against human PBMC assessed as reduction in cell viability at 10 to 50 after 24 to 72 hrs by CellTiter-Glo luminescent cell viability assay. The class given is cell-based. The method in brief:
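PBMCs isolated from healthy donor buffy coats (blood diluted 1/3 in RPMI, Ficoll, 400 × g, 20 min), kept 24 h at 37 °C, 5% CO2, then treated 24–72 h. ATP read by CellTiter-Glo luminescence (10 min, dark, RT), normalized to untreated control (%); etoposide positive control; mean ± SD, n=3.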

For series [4], the system named is Jurkat. In words: Cytotoxicity against human Jurkat cells assessed as reduction in cell viability after 72 hrs by CellTiter-Glo luminescent cell viability assay. In kind it is functional, cell-based. The method in brief: as §1
On the technique in general: Cellular ATP, detected with luciferase, serves as a proxy for viable cell number.

The test system of series [5] is K562. In words: Cytotoxicity against human K562 cells assessed as inhibition of cell proliferation at 20 uM after 72 hrs by trypan blue staining assay. In kind it is functional, cell-based. The method in brief: (§2)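 Trypan blue exclusion count of Jurkat, U937 or K562 cells (RPMI, 10% FCS, 37 °C, 5% CO2, 10 days' culture after thawing) exposed to compound from DMSO stock; controls received equal DMSO. Proliferation expressed relative to control; mean ± SD of three determinations, Student's t-test with p<0.05 taken as significant.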

Series [6] concerns K562. Briefly: Cytostatic effect against human K562 cells at >30 uM after 72 hrs by trypan blue staining assay. In kind it is functional, cell-based. The method in brief: as §2
The nature of series [7]: Cytotoxicity against human U937 cells assessed as reduction in cell viability after 72 hrs by CellTiter-Glo luminescent cell viability assay. In kind it is functional, cell-based. The conditions noted are these: U-937, 72 h. The method in brief: as §1
The test system of series [8] is Jurkat. In words: Induction of apoptosis in human Jurkat cells assessed as caspase-3 cleavage at 20 uM after 48 hrs Western blotting method. The class given is functional, cell-based. The method in brief: (§3)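 Jurkat cells (10⁷ per sample) treated up to 48 h, lysed on ice in hypertonic detergent buffer with protease inhibitors, cleared at 15,000 × g, 15 min, 4 °C. Separated by 10% SDS-PAGE, transferred to nitrocellulose, probed with anti-caspase 3 or anti-caspase 7 (1/1000) and HRP secondary; β-actin loading control.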
(In general: Immunoblotting shows a protein as a band on a membrane.)

For series [9], the system named is Jurkat. Briefly: Induction of apoptosis in human Jurkat cells assessed as caspase-7 cleavage at 20 uM after 48 hrs Western blotting method. In kind it is functional, cell-based. The method in brief: as §3
Series [10] is described as follows: Cytotoxicity against human U937 cells assessed as inhibition of cell proliferation at 30 uM after 72 hrs by trypan blue staining assay. The conditions noted are these: U-937, 72 h. In kind it is functional. The method in brief:
as §2

Series [11] can be described thus: Cytotoxicity against human U937 cells assessed as reduction in cell viability at 10 to 50 uM after 72 hrs by CellTiter-Glo luminescent cell viability assay. The class given is functional, U-937. The method in brief:
as §1

The subject of series [12] is K562. Briefly: Cytotoxicity against human K562 cells assessed as reduction in cell viability after 24 to 72 hrs by CellTiter-Glo luminescent cell viability assay. In kind it is functional, cell-based. The method in brief: as §1
The test system of series [13] is Jurkat. Briefly: Cytotoxicity against human Jurkat cells assessed as inhibition of cell proliferation at 50 uM after 72 hrs by trypan blue staining assay. The class given is functional. The method in brief:
as §2

In series [14] the test system is K562. In words: Cytotoxicity against human K562 cells assessed as inhibition of cell proliferation at 10 to 50 uM after 8 to 72 hrs by trypan blue staining assay. In kind it is functional, cell-based. The method in brief: as §2
For series [15], the system named is Jurkat. In words: Cytotoxicity against human Jurkat cells assessed as inhibition of cell proliferation after 72 hrs by trypan blue staining assay. In kind it is functional, cell-based. The method in brief: as §2
Series [16] can be described thus: Cytotoxicity against human U937 cells assessed as reduction in cell viability at 10 to 50 uM after 48 hrs by CellTiter-Glo luminescent cell viability assay. The class given is functional, U-937. The method in brief: as §1
The test system of series [17] is Jurkat. Briefly: Cytotoxicity against human Jurkat cells assessed as reduction in cell viability after 24 to 72 hrs by CellTiter-Glo luminescent cell viability assay. In kind it is functional, cell-based. The method in brief:
as §1

`COc1ccc(C2CC(=O)c3ccc4c(c3O2)OCO4)cc1` (configuration not stated): the viability at 10 µM in series [1] was determined as 81.7%; in the series on Jurkat [2], 88.2%.
`COc1ccc(-c2cc(=O)c3ccc4c(c3o2)OCO4)cc1OC`: the viability at 10 µM in series [1] was 82.5%; in the series on Jurkat [2] it was 87.9%.
Consider `COc1ccccc1/C=C/C(=O)c1ccc2c(c1O)OCO2`, for which the viability at 10 µM in [1] was 55.4%; with Jurkat [2] it was 59%. The inhibition entry in the series on U-937 and in the series on K562 [5] was “Active” in each case. Also, the results for the IC50 (with K562 [3]; in the series on Jurkat [4]; in [7]) were 42.3 µM, 13.7 µM and 11.4 µM, respectively. Moreover, in the series on PBMC, the Activity entry is “Non-toxic”. Besides, the result in the series on K562 [6], in the series with Jurkat [8] and in the series with Jurkat [9] was Active.
On to `COc1ccccc1C1CC(=O)c2ccc3c(c2O1)OCO3` (configuration not stated), for which the viability at 10 µM in series [1] came to 74%; with Jurkat [2], 83.2%.
Turning to `COc1cc(/C=C/C(=O)c2ccc3c(c2O)OCO3)cc(OC)c1OC`, the viability at 10 µM in [1] is 64.4%; with Jurkat [2] it was 56.1%. Moreover, the inhibition at 30 µM in series [10] was 41%. Further, the entries for the “inhibition (INH)” value in series [11] and in [16] were 20% and 35%, respectively. For the same compound, the inhibition result in the series on K562 [12] and in the series with K562 [14] was “inactive” each time. Further, the Activity entry in the series on PBMC is on record as “Non-toxic”. Also, the inhibition at 50 µM with Jurkat [13] was 70%. Also, the inhibition entry with Jurkat [15] and in the series on Jurkat [17] was “Dose-dependent effect” throughout.
For the compound `COc1ccc(/C=C/C(=O)c2ccc3c(c2O)OCO3)cc1OC`, the viability at 10 µM in series [1] stood at 69.3%; in the series on Jurkat [2], 77.5%.
With `COc1cc(-c2cc(=O)c3ccc4c(c3o2)OCO4)cc(OC)c1OC`, the viability at 10 µM in [1] turned out to be 90.5%; in the series with Jurkat [2], 76%.
In the case of `COc1cc(C2CC(=O)c3ccc4c(c3O2)OCO4)cc(OC)c1OC` (configuration not stated), the viability at 10 µM in series [1] turned out to be 68.3%; in the series with Jurkat [2], 69.7%.
Taken in the same sequence, the figures for `COc1ccccc1-c1cc(=O)c2ccc3c(c2o1)OCO3` were 82.7% and 91.6%.
In the case of `COc1ccc(-c2cc(=O)c3ccc4c(c3o2)OCO4)cc1`, the values for the viability at 10 µM (in series [1]; in the series on Jurkat [2]) were 76.5% and 81.2%, respectively.
With `COc1ccc(C2CC(=O)c3ccc4c(c3O2)OCO4)cc1OC` (configuration not stated), the viability at 10 µM stood at 80.4% in series [1] and 74.9% in the series on Jurkat [2].
Regarding `COc1ccc(/C=C/C(=O)c2ccc3c(c2O)OCO3)cc1`, the viability at 10 µM in series [1] was determined as 80.9%; in the series on Jurkat [2] it was 80.6%.

As usually defined, the viability is a per cent measure of how many cells are alive, often set against a control. The term inhibition denotes the percentage by which the read-out fell short of the control. By IC50 is commonly meant the concentration needed to halve the response being measured.
